Measured values from ChEMBL document CHEMBL1135065, “2-(anilinomethyl)imidazolines as alpha1A adrenergic receptor agonists: 2'-heteroaryl and 2'-oxime ether series” (Bioorg Med Chem Lett, 2002).

How the values were obtained:
[1] = target: T1, Alpha-1A adrenergic receptor (Homo sapiens, UniProt P35348); experiment: In vitro binding affinity against human Alpha-1A adrenergic receptor expressed in rat-1 fibroblasts cells; format: cell-based, Fibroblast
T1 sequence (P35348 whole entry): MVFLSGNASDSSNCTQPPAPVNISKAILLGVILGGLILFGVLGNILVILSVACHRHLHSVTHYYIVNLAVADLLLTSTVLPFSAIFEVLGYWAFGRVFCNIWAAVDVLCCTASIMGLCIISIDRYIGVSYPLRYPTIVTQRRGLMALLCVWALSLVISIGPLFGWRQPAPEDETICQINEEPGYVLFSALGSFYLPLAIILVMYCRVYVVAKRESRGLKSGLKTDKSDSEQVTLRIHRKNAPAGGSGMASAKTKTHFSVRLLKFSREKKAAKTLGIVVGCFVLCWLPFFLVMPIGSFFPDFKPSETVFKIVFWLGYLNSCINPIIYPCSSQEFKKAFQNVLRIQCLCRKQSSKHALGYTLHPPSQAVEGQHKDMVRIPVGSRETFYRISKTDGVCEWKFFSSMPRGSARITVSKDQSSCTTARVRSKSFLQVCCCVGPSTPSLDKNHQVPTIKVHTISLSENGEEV
How it was run: (§1)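 Radioligand binding on membranes from Rat-1 fibroblasts expressing human α1A, α1B or α1D adrenoceptor. Affinity reported as pIC50, mean of at least two experiments.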

[2] = target: T2, Alpha-1B adrenergic receptor (Homo sapiens, UniProt P35368); experiment: In vitro activation of human Alpha-1B receptor expressed in rat-1 fibroblasts via calcium mobilization through the Gq coupled PLC pathway as functional assay
T2 sequence (P35368 whole entry): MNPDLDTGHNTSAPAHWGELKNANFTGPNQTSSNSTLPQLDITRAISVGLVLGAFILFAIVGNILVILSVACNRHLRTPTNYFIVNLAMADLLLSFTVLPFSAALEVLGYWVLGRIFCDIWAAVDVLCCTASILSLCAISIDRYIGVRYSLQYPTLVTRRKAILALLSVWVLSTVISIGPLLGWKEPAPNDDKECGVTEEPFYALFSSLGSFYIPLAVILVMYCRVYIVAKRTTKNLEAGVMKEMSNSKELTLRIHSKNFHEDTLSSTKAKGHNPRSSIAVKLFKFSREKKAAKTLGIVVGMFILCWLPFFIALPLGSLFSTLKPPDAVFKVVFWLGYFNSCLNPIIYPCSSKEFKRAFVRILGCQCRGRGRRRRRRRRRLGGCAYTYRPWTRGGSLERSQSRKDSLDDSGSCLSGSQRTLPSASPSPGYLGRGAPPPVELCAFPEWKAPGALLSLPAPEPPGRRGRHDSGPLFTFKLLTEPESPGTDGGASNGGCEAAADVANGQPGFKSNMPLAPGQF

[3] = target: T2, Alpha-1B adrenergic receptor; experiment: In vitro binding affinity against human Alpha-1B adrenergic receptor expressed in rat-1 fibroblasts; how it was run: as §1
[4] = target: T1, Alpha-1A adrenergic receptor; experiment: In vitro activation of human alpha-1A receptor expressed in rat-1 fibroblasts via calcium mobilization through the Gq coupled PLC pathway as functional assay
How it was run: (§2)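 Calcium mobilization via Gq/PLC was read by FLIPR with Calcium Green fluorescent dye. Eleven-point concentration–response curves, top concentration typically 5 µM, expressed as percent of the 40 µM phenylephrine response. Values are pEC50 and % maximal response, mean of at least two experiments.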

[5] = target: T3, Alpha-1D adrenergic receptor (Homo sapiens, UniProt P25100); experiment: In vitro binding affinity against human Alpha-1D adrenergic receptor expressed in rat-1 fibroblasts; how it was run: as §1
T3 sequence (P25100 whole entry): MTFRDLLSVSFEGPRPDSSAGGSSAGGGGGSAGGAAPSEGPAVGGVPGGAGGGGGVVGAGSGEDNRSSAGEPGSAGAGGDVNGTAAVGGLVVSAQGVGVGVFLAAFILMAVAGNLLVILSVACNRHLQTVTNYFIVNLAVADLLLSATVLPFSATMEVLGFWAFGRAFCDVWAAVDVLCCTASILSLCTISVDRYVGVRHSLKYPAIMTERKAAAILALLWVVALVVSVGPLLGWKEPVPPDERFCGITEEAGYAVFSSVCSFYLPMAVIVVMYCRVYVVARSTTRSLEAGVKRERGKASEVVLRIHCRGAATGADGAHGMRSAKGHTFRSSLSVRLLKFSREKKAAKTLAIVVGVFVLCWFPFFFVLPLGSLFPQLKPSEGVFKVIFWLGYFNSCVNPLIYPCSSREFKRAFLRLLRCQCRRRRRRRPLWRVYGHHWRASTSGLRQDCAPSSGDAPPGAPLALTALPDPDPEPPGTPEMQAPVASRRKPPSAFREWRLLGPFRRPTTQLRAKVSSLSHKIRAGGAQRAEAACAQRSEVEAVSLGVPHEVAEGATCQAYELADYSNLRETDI

[6] = target: T3, Alpha-1D adrenergic receptor; experiment: In vitro activation of human alpha-1D receptor expressed in rat-1 fibroblasts via calcium using mobilization through the Gq coupled PLC pathway as functional assay; how it was run: as §2
[7] = target: T4, Alpha-1A adrenergic receptor (Homo sapiens) (UniProt P35348); experiment: In vitro human alpha-1A receptor activation determined via calcium mobilization through the Gq coupled PLC pathway in rat-1 fibroblasts as percent maximum of phenylephrine response; format: functional
T4 sequence (whole entry): T1 sequence (P35348 whole entry)
How it was run: as §2, with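 “Human α1A (clone #137–12) or α1D (clone #16–7) adrenoceptor stably expressed in Rat-1 fibroblasts. Calcium mobilization” for “Calcium mobilization”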

IC50 [1] [nM]	EC50 [2] [nM]	IC50 [3] [nM]	EC50 [4] [nM]	IC50 [5] [nM]	EC50 [6] [nM]	Max [7] [%]	SMILES
191	> 100000	324	15.1	347	> 100000	–	Cc1ncoc1-c1ccccc1NCC1=NCCN1
–	112	–	0.851	–	49	–	Cc1ccsc1-c1ccccc1NCC1=NCCN1
–	> 5010	–	52.5	–	> 5010	102	CCO/N=C(\C)c1ccccc1NCC1=NCCN1
–	> 100000	–	676	–	> 100000	–	FC(F)(F)c1cccnc1-c1ccccc1NCC1=NCCN1
–	> 100000	–	24.5	–	> 100000	–	Cc1cccnc1-c1ccccc1NCC1=NCCN1
35.5	3.72	132	0.794	38	2.88	–	c1ccc(-c2ccno2)c(NCC2=NCCN2)c1
–	> 5010	–	20.9	–	> 5010	92	CO/N=C(\C)c1ccccc1NCC1=NCCN1
–	46.8	–	2.69	–	> 2000	–	Cc1ccc(-c2ccccc2NCC2=NCCN2)o1
–	> 100000	–	3.31	–	> 100000	112	CC/C(=N\OC)c1ccccc1NCC1=NCCN1
–	> 100000	–	36.3	–	> 100000	–	Cc1ccc(-c2ccccc2NCC2=NCCN2)s1
81.3	30.2	589	6.76	117	41.7	–	c1ccc(-c2ccccc2NCC2=NCCN2)nc1
457	> 5010	229	17.4	295	> 5010	–	c1ccc(-c2cnco2)c(NCC2=NCCN2)c1
–	339	–	4.57	–	182	–	c1ccc(-c2cnccn2)c(NCC2=NCCN2)c1
–	> 5010	–	110	–	> 5010	–	Cc1ncc(-c2ccccc2NCC2=NCCN2)o1
–	> 5010	–	87.1	–	> 5010	141	CC/C(=N/OC)c1ccccc1NCC1=NCCN1
–	69.2	–	4.47	–	> 5010	–	Cc1nc(-c2ccccc2NCC2=NCCN2)cs1
–	> 5010	–	42.7	–	28.8	–	Nc1nccc(-c2ccccc2NCC2=NCCN2)n1
45.7	1.62	447	0.661	40.7	5.01	–	c1ccc(-c2ncco2)c(NCC2=NCCN2)c1
–	6.31	–	0.468	–	16.2	–	c1coc(-c2ccccc2NCC2=NCCN2)c1
–	5.75	–	2.24	–	18.2	–	c1csc(-c2ccccc2NCC2=NCCN2)c1
282	> 5010	162	51.3	42.7	> 5010	94	CO/N=C/c1ccccc1NCC1=NCCN1
191	77.6	2190	10	417	81.3	–	c1cnc(-c2ccccc2NCC2=NCCN2)nc1
–	676	–	724	–	> 5010	–	Cc1nc(-c2ccccc2NCC2=NCCN2)no1
–	> 100000	–	45.7	–	> 100000	–	c1ccc(-c2cnoc2)c(NCC2=NCCN2)c1
–	> 5010	–	661	–	> 5010	–	Cc1noc(-c2ccccc2NCC2=NCCN2)n1
–	> 5010	–	324	–	> 5010	–	Cc1nc(-c2ccccc2NCC2=NCCN2)co1
–	95.5	–	38.9	–	> 100000	–	Cc1cc(-c2ccccc2NCC2=NCCN2)on1
